# Test results reported in publication PMC3270116 (Analytical Biochemistry, 2011).
# Entries after “also recorded” stand apart in the source; their conditions may differ.
# Legend:
# [1] = target: T1, serine racemase (SR) in PC-12 cells (Rattus norvegicus, UniProt Q76EQ0); assay: CE-LIF measurement of intra-cellular D-Ser production in PC-12 cells; format: cell-based; settings: for intra-cellular D-Ser production: 36 h, PC-12, n = 3
# T1 sequence (Q76EQ0 1-333): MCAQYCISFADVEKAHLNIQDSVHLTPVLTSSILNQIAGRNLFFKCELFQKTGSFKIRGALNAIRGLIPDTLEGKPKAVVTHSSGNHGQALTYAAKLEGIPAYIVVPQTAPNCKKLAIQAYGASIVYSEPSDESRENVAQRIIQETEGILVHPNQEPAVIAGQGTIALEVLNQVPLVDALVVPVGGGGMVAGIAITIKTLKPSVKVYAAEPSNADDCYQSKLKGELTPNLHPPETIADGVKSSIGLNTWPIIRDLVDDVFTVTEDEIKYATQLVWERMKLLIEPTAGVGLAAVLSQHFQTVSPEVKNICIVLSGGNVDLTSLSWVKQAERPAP
# Method in brief: (§1)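 PC-12 cells were kept in RPMI-1640 with 10% horse serum and 5% FBS, and 1321N1 cells in DMEM with 10% FBS. […] Pellets were spiked with D-Arg internal standard, ACN-extracted, dried and FITC-labelled. CE-LIF used 0.5 mM HP-β-CD in 80 mM borate, pH 9.3.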
# [2] = target: T2, serine racemase (SR) in C6 cells (Rattus norvegicus, UniProt Q76EQ0); assay: CE-LIF measurement of intra-cellular D-Ser production in C6 cells; format: cell-based; settings: for intra-cellular D-Ser production: 36 h, C6, n = 3
# T2 sequence (Q76EQ0 1-333): T1 sequence (Q76EQ0 1-333)
# Method in brief: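 C6 cells in DMEM with L-Gln, 10% FBS and 1% penicillin/streptomycin were grown at 37 °C in 5% CO2 to >70% confluence. They were then incubated for 36 h in medium with substrate amino acid (0–20 mM) or inhibitor amino acid (0–8 mM), in triplicate. ACN extracts with D-Arg internal standard were FITC-labelled, then run by CE-LIF in 0.5 mM HP-β-CD/80 mM borate, pH 9.3. D-Ser was quantified by area ratio to FITC-D-Arg.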
# [3] = target: T3, serine racemase (SR) in HepG2 cells (Homo sapiens, UniProt Q9GZT4); assay: CE-LIF measurement of intra-cellular D-Ser production in HepG2 cells; format: cell-based; settings: 36 h, HepG2, n = 3
# T3 sequence (Q9GZT4 1-340): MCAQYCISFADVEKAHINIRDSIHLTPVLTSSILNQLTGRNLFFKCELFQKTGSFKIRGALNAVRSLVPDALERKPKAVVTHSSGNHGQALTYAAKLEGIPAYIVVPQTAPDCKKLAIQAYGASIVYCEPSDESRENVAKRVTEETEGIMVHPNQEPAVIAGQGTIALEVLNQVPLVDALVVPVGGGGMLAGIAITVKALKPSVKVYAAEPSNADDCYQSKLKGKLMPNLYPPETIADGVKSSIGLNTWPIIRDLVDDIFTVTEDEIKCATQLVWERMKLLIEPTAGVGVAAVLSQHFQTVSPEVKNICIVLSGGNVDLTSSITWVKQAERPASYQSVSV
# Method in brief: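 Medium for HepG2 was EMEM with 1% L-Gln, 10% FBS, 1% sodium pyruvate and 1% penicillin/streptomycin. Cells at >70% confluence (37 °C, 5% CO2) were exposed for 36 h to medium with substrate amino acid (0–20 mM) or inhibitor amino acid (0–8 mM), in triplicate. Cell extracts in ACN with D-Arg internal standard were FITC-derivatized. CE-LIF used 0.5 mM HP-β-CD in 80 mM borate, pH 9.3, with D-Ser quantified against FITC-D-Arg.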
# [4] = target: T4, serine racemase (SR) in 1321N1 cells (Homo sapiens, UniProt Q9GZT4); assay: CE-LIF measurement of intra-cellular D-Ser production in 1321N1 cells; format: cell-based; settings: for intra-cellular D-Ser production: 36 h, 1321N1, n = 3
# T4 sequence (Q9GZT4 1-340): T3 sequence (Q9GZT4 1-340)
# Method in brief: as §1
# [5] = test system: SR protein (monomer and dimer) in PC-12 cells; assay: Western blot of SR protein expression in PC-12 cells; format: cell-based, rat; settings: PC-12, Gly 6 mM, 36-h treatment
# Method in brief: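 Lysates were BCA-assayed, and 20 μg protein per lane was run on reducing 4–12% SDS-PAGE and moved to PVDF. Blots were blocked in 5% milk, probed with a […] SR antibody, then an HRP secondary, and detected by ECL. Bands were quantified by densitometry, normalised to β-actin, n=2.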
# [6] = test system: SR purified from mouse brain; settings: cited from earlier work
# [7] = target: purified recombinant human SR; settings: cited from earlier work
smiles,measurement,setting,value
"NCC(=O)O [Gly, glycine]",intra-cellular D-Ser production,[1]; Gly 0.25 mM in media,15.91 ± 1.72
same,intra-cellular D-Ser production,[1]; Gly 0.50 mM in media,13.86 ± 2.02
same,intra-cellular D-Ser production,[1]; Gly 1.0 mM in media,11.59 ± 2.43
same,intra-cellular D-Ser production,[1]; Gly 2.0 mM in media,8.30 ± 0.51
same,intra-cellular D-Ser production,[1]; Gly 4.0 mM in media,7.82 ± 0.49
same,intra-cellular D-Ser production,[1]; Gly 6.0 mM in media,4.64 ± 1.36
same,intra-cellular D-Ser production,[1]; Gly 8.0 mM in media,2.72 ± 0.44
same,decrease in intra-cellular D-Ser,"[1]; PC-12, 6 mM Gly",77%
same,IC50,"[1]; read-out: IC50 for the Gly inhibition of SR, PC-12, 36 h, n = 3",1240 ± 390 µM
same,reduction in intra-cellular D-Ser concentrations,"[2]; C6, Gly 0.25 to 8.0 mM added to incubation buffer",97%
same,intra-cellular D-Ser production,[2]; Gly 0.25 mM in media,3.74 ± 0.12
same,intra-cellular D-Ser production,[2]; Gly 0.50 mM in media,3.49 ± 0.17
same,intra-cellular D-Ser production,[2]; Gly 1.0 mM in media,3.15 ± 0.13
same,intra-cellular D-Ser production,[2]; Gly 2.0 mM in media,1.69 ± 0.14
same,intra-cellular D-Ser production,[2]; Gly 4.0 mM in media,0.51 ± 0.11
same,intra-cellular D-Ser production,[2]; Gly 6.0 mM in media,0.41 ± 0.07
same,intra-cellular D-Ser production,[2]; Gly 8.0 mM in media,0.11 ± 0.07
same,intra-cellular D-Ser production,[3]; Gly 0.25 mM in media,14.96 ± 0.91
same,intra-cellular D-Ser production,[3]; Gly 0.50 mM in media,13.85 ± 0.22
same,intra-cellular D-Ser production,[3]; Gly 1.0 mM in media,10.88 ± 0.17
same,intra-cellular D-Ser production,[3]; Gly 2.0 mM in media,10.77 ± 0.14
same,intra-cellular D-Ser production,[3]; Gly 4.0 mM in media,10.31 ± 0.32
same,intra-cellular D-Ser production,[3]; Gly 6.0 mM in media,8.60 ± 0.12
same,intra-cellular D-Ser production,[3]; Gly 8.0 mM in media,7.78 ± 0.27
same,reduction in intra-cellular D-Ser concentrations,"[4]; 1321N1, Gly 0.25 to 8.0 mM added to incubation buffer",35%
same,intra-cellular D-Ser production,[4]; Gly 0.25 mM in media,9.05 ± 2.48
same,intra-cellular D-Ser production,[4]; Gly 0.50 mM in media,8.34 ± 2.16
same,intra-cellular D-Ser production,[4]; Gly 1.0 mM in media,7.38 ± 2.01
same,intra-cellular D-Ser production,[4]; Gly 2.0 mM in media,6.69 ± 1.80
same,intra-cellular D-Ser production,[4]; Gly 4.0 mM in media,6.53 ± 1.98
same,intra-cellular D-Ser production,[4]; Gly 6.0 mM in media,6.32 ± 1.83
same,intra-cellular D-Ser production,[4]; Gly 8.0 mM in media,6.29 ± 1.04
same,IC50,"[4]; read-out: IC50 for the Gly inhibition of SR, 1321N1, 36 h, n = 3",680 ± 150 µM
same,SR dimer or SR monomer expression relative to control,[5],neither of these treatments produced a significant change; also recorded: without causing a significant change
same,reduction in the D-Ser production,[6]; 2 mM Gly in incubation media,80%
same,Ki,[6]; competitive inhibitor,150 µM
same,Ki,[7],370 µM
